Test results: ChEMBL document CHEMBL2029200, “Discovery of a novel melanin concentrating hormone receptor 1 (MCHR1) antagonist with reduced hERG inhibition” (Bioorg Med Chem Lett, 2012)
The source made the active and inactive calls. No cut-off for these calls is given here.

Assays:
[1] = target: T1, Voltage-gated inwardly rectifying potassium channel KCNH2 (Homo sapiens, UniProt Q12809); assay: Binding affinity to human Erg
[2] = tested on: Mus musculus; assay: Antiobesity activity in high fat diet-fed C57BL/6 mouse assessed as reduction in body weight at 3 mg/kg, po daily measured up to day 137 relative to control; type: functional, organism-based; parameters: dose 3 mg/kg
[3] = target: T2, Melanin-concentrating hormone receptor 1 (Homo sapiens, UniProt Q99705); assay: Displacement of [125I]-MCH from MCHR1 after 2 hrs by scintillation counting
T2 sequence (Q99705 whole entry): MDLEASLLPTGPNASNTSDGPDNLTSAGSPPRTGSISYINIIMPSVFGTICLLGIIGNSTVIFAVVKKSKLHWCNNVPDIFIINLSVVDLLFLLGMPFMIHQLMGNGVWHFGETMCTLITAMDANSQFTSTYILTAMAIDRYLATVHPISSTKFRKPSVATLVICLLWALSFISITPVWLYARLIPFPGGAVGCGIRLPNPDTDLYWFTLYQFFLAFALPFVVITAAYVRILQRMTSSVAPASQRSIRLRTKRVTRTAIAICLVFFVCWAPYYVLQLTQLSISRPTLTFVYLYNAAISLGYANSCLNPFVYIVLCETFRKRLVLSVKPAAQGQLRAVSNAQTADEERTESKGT
How it was run: (§1)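 Competition binding on MCHR1 membrane preparation with 125I-MCH tracer. Compound diluted in 50 mM Tris pH 7.4, 10 mM MgCl2, 2.5 mM EDTA, 0.2% BSA. Incubation 2 h at 37 °C with shaking. Bound and free ligand separated by vacuum filtration through BSA-pretreated filter plates. Filters washed 4 times in Hepes/NaCl/BSA buffer, then counted by scintillation.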

[4] = target: T1, Voltage-gated inwardly rectifying potassium channel KCNH2; assay: Inhibition of human Erg expressed in HEK293 cells assessed as rubidium efflux after 4 hrs by atomic absorbance spectrometric analysis
[5] = target: T2, Melanin-concentrating hormone receptor 1; assay: Binding affinity to human MCHR1; how it was run: as §1
[6] = target: T2, Melanin-concentrating hormone receptor 1; assay: Antagonist activity at human MCHR1 assessed inhibition of MCH-mediated intracellular Ca2+ calcium mobilization by aequorin assay; type: functional, cell-based
How it was run: (§2)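 MCH-evoked intracellular Ca2+ mobilization read by aequorin luminescence in cells. Antagonism measured as blockade of the MCH response.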

[7] = target: Melanin-concentrating hormone receptor 1 (Mus musculus, UniProt Q8JZL2); assay: Antagonist activity at mouse MCHR1 assessed inhibition of MCH-mediated intracellular Ca2+ calcium mobilization; type: functional, cell-based; how it was run: as §2
[8] = target: Melanin-concentrating hormone receptor 1 (Rattus norvegicus, UniProt P97639); assay: Antagonist activity at rat MCHR1 assessed inhibition of MCH-mediated intracellular Ca2+ calcium mobilization; type: functional, cell-based; how it was run: as §2
[9] = target: Melanin-concentrating hormone receptor 1 (Macaca mulatta, UniProt Q8MJ89); assay: Antagonist activity at rhesus monkey MCHR1 assessed inhibition of MCH-mediated intracellular Ca2+ calcium mobilization; type: functional, cell-based; how it was run: as §2
Sequence of Melanin-concentrating hormone receptor 1 (Macaca mulatta, UniProt Q8MJ89) (Q8MJ89 whole entry): as the sequence (Q99705 whole entry) above, with A14T, T33S, I36V, T60M counted along it

[10] = target: Melanin-concentrating hormone receptor 2 (Homo sapiens, UniProt Q969V1); assay: Antagonist activity at human MCHR2 assessed inhibition of MCH-mediated intracellular Ca2+ calcium mobilization; type: functional, cell-based; how it was run: as §2
[11] = target: 5-hydroxytryptamine receptor 1A (Homo sapiens, UniProt P08908); assay: Binding affinity to serotonin 5HT1A receptor
[12] = target: 5-hydroxytryptamine receptor 2A (Homo sapiens, UniProt P28223); assay: Binding affinity to serotonin 5HT2A receptor
Sequence of 5-hydroxytryptamine receptor 2A (P28223 whole entry): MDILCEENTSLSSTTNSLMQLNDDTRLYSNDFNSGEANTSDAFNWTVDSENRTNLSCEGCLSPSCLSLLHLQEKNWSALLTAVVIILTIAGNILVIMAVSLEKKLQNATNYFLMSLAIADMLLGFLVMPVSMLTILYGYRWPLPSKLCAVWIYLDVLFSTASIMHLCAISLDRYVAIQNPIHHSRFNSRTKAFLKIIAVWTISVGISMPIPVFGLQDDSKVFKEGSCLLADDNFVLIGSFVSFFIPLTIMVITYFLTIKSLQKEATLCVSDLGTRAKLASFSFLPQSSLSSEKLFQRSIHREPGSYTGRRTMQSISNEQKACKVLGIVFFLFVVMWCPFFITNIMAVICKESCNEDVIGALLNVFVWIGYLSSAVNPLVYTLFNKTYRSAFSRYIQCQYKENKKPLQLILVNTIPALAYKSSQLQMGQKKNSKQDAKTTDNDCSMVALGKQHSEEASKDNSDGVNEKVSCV

[13] = target: T3, 5-hydroxytryptamine receptor 2C (Homo sapiens, UniProt P28335); assay: Binding affinity to serotonin 5HT2C receptor
T3 sequence (P28335 whole entry): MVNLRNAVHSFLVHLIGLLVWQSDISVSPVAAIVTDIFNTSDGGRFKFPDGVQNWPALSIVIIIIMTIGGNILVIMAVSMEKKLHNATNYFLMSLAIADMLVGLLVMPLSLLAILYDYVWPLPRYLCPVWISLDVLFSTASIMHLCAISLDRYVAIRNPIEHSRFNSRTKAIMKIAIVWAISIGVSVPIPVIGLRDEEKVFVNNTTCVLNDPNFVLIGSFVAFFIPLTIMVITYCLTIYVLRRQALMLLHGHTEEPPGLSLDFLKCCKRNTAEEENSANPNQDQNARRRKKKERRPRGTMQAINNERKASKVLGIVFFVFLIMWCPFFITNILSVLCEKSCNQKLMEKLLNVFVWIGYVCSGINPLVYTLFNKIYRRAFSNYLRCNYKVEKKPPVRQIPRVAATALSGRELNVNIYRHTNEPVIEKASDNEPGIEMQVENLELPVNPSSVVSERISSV

[14] = target: T3, 5-hydroxytryptamine receptor 2C; assay: Antagonist activity at serotonin 5HT2C receptor assessed as blockage of intracellular calcium mobilization; type: functional, cell-based
[15] = target: D(1A) dopamine receptor (Homo sapiens, UniProt P21728); assay: Binding affinity to dopamine D1 receptor
[16] = target: D(2) dopamine receptor (Homo sapiens, UniProt P14416); assay: Binding affinity to dopamine D2 receptor
Sequence of D(2) dopamine receptor (P14416 whole entry): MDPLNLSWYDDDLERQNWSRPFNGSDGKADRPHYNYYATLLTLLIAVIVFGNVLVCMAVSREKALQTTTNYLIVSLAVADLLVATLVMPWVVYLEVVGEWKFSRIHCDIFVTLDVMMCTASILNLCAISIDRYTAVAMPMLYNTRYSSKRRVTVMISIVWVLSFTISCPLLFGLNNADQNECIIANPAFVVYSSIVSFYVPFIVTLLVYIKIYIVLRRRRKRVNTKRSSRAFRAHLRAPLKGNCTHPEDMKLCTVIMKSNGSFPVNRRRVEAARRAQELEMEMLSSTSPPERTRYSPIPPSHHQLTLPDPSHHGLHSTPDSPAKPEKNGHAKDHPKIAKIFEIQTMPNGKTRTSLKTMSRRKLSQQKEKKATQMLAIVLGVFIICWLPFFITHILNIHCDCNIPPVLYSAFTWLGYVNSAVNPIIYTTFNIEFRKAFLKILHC

[17] = target: Alpha-2A adrenergic receptor (Homo sapiens, UniProt P08913); assay: Binding affinity to adrenergic alpha2A receptor
Sequence of Alpha-2A adrenergic receptor (P08913 whole entry): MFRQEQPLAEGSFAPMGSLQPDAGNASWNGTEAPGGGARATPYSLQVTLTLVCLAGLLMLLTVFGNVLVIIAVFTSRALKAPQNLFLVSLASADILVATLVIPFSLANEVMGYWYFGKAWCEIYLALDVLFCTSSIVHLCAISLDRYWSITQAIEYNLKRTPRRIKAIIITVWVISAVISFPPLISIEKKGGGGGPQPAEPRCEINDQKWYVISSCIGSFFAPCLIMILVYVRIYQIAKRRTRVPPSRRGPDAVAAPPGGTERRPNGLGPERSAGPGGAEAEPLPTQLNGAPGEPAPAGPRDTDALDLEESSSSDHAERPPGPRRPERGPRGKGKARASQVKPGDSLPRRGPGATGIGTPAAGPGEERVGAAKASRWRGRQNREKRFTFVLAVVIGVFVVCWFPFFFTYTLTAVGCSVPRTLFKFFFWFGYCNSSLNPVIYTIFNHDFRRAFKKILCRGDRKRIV

[18] = target: Alpha-2C adrenergic receptor (Homo sapiens, UniProt P18825); assay: Binding affinity to adrenergic alpha2C receptor
Sequence of Alpha-2C adrenergic receptor (P18825 whole entry): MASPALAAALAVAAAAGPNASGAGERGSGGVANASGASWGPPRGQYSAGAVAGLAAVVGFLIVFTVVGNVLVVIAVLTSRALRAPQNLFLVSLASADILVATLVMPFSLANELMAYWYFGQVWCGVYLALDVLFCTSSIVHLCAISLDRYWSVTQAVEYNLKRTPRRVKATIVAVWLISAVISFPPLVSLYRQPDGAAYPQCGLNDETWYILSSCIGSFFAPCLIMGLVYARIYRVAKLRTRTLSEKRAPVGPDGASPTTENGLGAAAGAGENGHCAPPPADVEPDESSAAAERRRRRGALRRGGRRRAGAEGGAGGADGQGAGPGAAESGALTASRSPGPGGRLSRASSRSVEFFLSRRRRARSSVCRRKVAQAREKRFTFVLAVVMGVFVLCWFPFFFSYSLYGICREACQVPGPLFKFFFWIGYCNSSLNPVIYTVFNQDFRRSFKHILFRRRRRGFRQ

[19] = target: Mu-type opioid receptor (Homo sapiens, UniProt P35372); assay: Binding affinity to opioid mu receptor
[20] = target: Muscarinic acetylcholine receptor M2 (Homo sapiens, UniProt P08172); assay: Binding affinity to muscarinic M2 receptor
Sequence of Muscarinic acetylcholine receptor M2 (P08172 whole entry): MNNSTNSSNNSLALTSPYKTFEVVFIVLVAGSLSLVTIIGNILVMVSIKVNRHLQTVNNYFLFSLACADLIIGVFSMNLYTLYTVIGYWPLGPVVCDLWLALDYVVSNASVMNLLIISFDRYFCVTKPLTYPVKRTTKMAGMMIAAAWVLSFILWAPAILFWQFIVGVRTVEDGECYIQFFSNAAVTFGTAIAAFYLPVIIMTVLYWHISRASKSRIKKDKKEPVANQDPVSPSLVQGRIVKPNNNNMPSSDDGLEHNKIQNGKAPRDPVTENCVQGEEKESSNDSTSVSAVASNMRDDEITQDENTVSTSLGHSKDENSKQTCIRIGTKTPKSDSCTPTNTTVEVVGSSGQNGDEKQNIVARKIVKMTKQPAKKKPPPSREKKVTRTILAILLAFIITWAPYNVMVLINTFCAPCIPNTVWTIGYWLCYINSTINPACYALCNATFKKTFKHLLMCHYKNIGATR

[21] = target: Muscarinic acetylcholine receptor M3 (Homo sapiens, UniProt P20309); assay: Binding affinity to muscarinic M3 receptor
[22] = target: Sodium-dependent noradrenaline transporter (Homo sapiens, UniProt P23975); assay: Binding affinity to norepinephrine transporter
[23] = target: Sodium-dependent serotonin transporter (Homo sapiens, UniProt P31645); assay: Binding affinity to serotonin transporter
Sequence of Sodium-dependent serotonin transporter (P31645 whole entry): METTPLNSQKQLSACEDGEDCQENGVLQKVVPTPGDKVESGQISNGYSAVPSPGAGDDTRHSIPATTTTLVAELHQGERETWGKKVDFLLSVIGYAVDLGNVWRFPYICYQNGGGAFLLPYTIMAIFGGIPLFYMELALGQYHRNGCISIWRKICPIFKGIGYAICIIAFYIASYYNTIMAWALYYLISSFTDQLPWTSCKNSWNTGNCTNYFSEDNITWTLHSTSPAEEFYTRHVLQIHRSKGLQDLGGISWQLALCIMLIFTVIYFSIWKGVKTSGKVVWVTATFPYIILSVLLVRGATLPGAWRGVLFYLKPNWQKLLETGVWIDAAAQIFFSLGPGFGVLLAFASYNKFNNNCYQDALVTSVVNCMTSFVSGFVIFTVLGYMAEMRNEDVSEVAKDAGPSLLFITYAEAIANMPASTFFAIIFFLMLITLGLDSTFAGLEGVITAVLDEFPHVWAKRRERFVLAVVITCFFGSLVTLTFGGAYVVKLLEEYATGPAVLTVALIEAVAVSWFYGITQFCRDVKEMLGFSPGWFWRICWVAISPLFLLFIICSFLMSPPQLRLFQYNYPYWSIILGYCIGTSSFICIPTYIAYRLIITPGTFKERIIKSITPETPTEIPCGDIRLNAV

[24] = Clearance in mouse at 0.5 mg/kg, iv; type: ADME, organism-based; parameters: dose 0.5 mg/kg, route intravenous; conditions: in vivo
How it was run: (§3)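 Pharmacokinetics determined after IV dosing at 0.5 mg/kg and oral dosing at 3 mg/kg.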

[25] = Volume of distribution at steady state in mouse at 0.5 mg/kg, iv; type: ADME, organism-based; parameters: dose 0.5 mg/kg, route intravenous; conditions: in vivo, read-out: Vdss; how it was run: as §3
[26] = Clearance in rat at 0.5 mg/kg, iv; type: ADME, organism-based; parameters: dose 0.5 mg/kg, route intravenous; conditions: in vivo; how it was run: as §3
[27] = Volume of distribution at steady state in rat at 0.5 mg/kg, iv; type: ADME, organism-based; parameters: dose 0.5 mg/kg, route intravenous; conditions: in vivo, read-out: Vdss; how it was run: as §3
[28] = Clearance in beagle dog at 0.5 mg/kg, iv; type: ADME, organism-based, Canis lupus familiaris; parameters: dose 0.5 mg/kg, route intravenous; conditions: in vivo; how it was run: as §3
[29] = Volume of distribution at steady state in beagle dog at 0.5 mg/kg, iv; type: ADME, organism-based, Canis lupus familiaris; parameters: dose 0.5 mg/kg, route intravenous; conditions: in vivo, read-out: Vdss; how it was run: as §3
[30] = Clearance in cynomolgus monkey at 0.5 mg/kg, iv; type: ADME, organism-based, Macaca fascicularis; parameters: dose 0.5 mg/kg, route intravenous; conditions: in vivo; how it was run: as §3
[31] = Volume of distribution at steady state in cynomolgus monkey at 0.5 mg/kg, iv; type: ADME, organism-based, Macaca fascicularis; parameters: dose 0.5 mg/kg, route intravenous; conditions: in vivo, read-out: Vdss; how it was run: as §3
[32] = Mean residence time in mouse at 3 mg/kg, po; type: ADME, organism-based; parameters: dose 3 mg/kg, route oral; conditions: in vivo; how it was run: as §3
[33] = Mean residence time in rat at 3 mg/kg, po; type: ADME, organism-based; parameters: dose 3 mg/kg, route oral; conditions: in vivo; how it was run: as §3
[34] = Mean residence time in beagle dog at 3 mg/kg, po; type: ADME, organism-based, Canis lupus familiaris; parameters: dose 3 mg/kg, route oral; conditions: in vivo; how it was run: as §3
[35] = Mean residence time in cynomolgus monkey at 3 mg/kg, po; type: ADME, organism-based, Macaca fascicularis; parameters: dose 3 mg/kg, route oral; conditions: in vivo; how it was run: as §3
[36] = Oral bioavailability in mouse at 3 mg/kg; type: ADME, organism-based; conditions: in vivo; how it was run: as §3
[37] = Oral bioavailability in rat at 3 mg/kg; type: ADME, organism-based; conditions: in vivo; how it was run: as §3
[38] = Oral bioavailability in beagle dog at 3 mg/kg; type: ADME, organism-based, Canis lupus familiaris; conditions: in vivo; how it was run: as §3
[39] = Oral bioavailability in cynomolgus monkey at 3 mg/kg; type: ADME, organism-based, Macaca fascicularis; conditions: in vivo; how it was run: as §3
[40] = Ratio of drug uptake in blood to plasma of rat at 10 mg/kg, po; type: ADME, organism-based; parameters: dose 10 mg/kg, route oral; conditions: blood and plasma
How it was run: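 Single 10 mg/kg oral dose. Drug concentration in whole blood was divided by the plasma concentration to give the [blood]/[plasma] ratio. Brain/plasma and CSF/plasma ratios were obtained after the same dose.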

[41] = Ratio of drug uptake in brain to plasma of rat at 10 mg/kg, po; type: ADME, organism-based; parameters: dose 10 mg/kg, route oral; conditions: brain and plasma, read-out: BPR
[42] = Ratio of drug uptake in CSF to plasma of rat at 10 mg/kg, po; type: ADME, organism-based; parameters: dose 10 mg/kg, route oral; conditions: CSF and plasma
[43] = tested on: Rhesus monkey; assay: Cardiotoxicity in rhesus monkey assessed as QT prolongation administered as bolus dose; type: toxicity, organism-based, Macaca mulatta; conditions: in vivo
How it was run: (§4)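 Anesthetized rhesus monkeys received an IV bolus followed by a 45 min IV infusion. QTc recorded throughout.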

[44] = Plasma concentration in iv dosed rhesus monkey after 45 mins; type: ADME, organism-based, Macaca mulatta; how it was run: as §4
[45] = tested on: Cynomolgus monkey; assay: Cardiotoxicity in cynomolgus monkey assessed as QT prolongation at 30 mg/kg, po; type: toxicity, organism-based, Macaca fascicularis; parameters: dose 30 mg/kg, route oral; conditions: in vivo
How it was run: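 Cynomolgus monkeys (n = 3) given a single 30 mg/kg oral dose; QTc monitored.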

[46] = tested on: Canis familiaris; assay: Cardiotoxicity in dog assessed as QT prolongation at 300 mg/kg, po; type: toxicity, organism-based, Canis lupus familiaris; parameters: dose 300 mg/kg, route oral; conditions: in vivo
How it was run: (§5)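 Dogs dosed orally at 300 mg/kg in a 4 h study. QTc monitored throughout; plasma Cmax determined.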

[47] = Cmax in dog at 300 mg/kg, po; type: ADME, organism-based, Canis lupus familiaris; parameters: dose 300 mg/kg, route oral; conditions: in vivo; how it was run: as §5
[48] = tested on: Canis familiaris; assay: Cardiotoxicity in dog assessed as QT prolongation at 100 mg/kg, po BID for 28 days; type: toxicity, organism-based, Canis lupus familiaris; parameters: dose 100 mg/kg, route oral; conditions: in vivo, 672 h
[49] = tested on: Mus musculus; assay: Antiobesity activity in high fat diet-fed C57BL/6 mouse expressing wild type MCHR1 gene assessed as reduction in body weight at 100 mg/kg, po daily measured for 34 weeks relative to control; type: functional; parameters: scale not given: the % may be the effect or the level left
How it was run: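 Wild-type and MCHR1-knockout female C57BL/6 mice given compound mixed into a 60% kCal fat high-fat diet. Body weight gain at study end compared with vehicle.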

T1 sequence (Q12809 whole entry): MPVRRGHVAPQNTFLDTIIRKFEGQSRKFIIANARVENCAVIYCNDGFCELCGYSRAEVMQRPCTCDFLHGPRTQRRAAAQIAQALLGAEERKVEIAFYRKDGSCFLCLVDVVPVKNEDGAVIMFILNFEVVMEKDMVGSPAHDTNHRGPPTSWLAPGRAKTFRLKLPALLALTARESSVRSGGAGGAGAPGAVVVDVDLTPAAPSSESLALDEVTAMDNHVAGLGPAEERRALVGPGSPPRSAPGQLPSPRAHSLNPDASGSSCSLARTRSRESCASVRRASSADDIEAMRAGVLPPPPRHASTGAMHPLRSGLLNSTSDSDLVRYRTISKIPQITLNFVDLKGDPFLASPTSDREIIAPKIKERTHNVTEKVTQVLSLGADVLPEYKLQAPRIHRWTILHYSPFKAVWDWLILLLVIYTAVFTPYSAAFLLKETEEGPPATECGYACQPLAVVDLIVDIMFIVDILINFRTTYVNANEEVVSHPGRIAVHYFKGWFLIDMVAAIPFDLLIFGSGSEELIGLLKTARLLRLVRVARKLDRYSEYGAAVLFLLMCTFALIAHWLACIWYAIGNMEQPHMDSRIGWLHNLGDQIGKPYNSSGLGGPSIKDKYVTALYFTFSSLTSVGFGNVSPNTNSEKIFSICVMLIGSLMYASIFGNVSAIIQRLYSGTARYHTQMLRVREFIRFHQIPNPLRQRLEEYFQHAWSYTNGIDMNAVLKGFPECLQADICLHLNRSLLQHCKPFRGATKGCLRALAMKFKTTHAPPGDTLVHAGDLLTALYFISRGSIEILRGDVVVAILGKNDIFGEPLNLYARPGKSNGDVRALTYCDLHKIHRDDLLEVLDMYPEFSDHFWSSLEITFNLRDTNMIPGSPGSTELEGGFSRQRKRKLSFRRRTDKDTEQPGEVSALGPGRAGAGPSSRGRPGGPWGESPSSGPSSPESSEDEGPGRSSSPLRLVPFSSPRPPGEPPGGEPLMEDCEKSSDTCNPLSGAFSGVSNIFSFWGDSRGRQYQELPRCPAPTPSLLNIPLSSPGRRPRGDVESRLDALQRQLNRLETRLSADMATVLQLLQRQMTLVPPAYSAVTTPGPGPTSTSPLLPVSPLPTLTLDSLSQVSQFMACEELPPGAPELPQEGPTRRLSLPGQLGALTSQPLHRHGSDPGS

N=C(c1ccc(C(=O)Nc2ccc(Cl)cc2C(=O)Nc2ccc(Cl)cn2)cc1)N1CCCC(C(=O)O)C1 (centres undefined)
Ki [1]: > 10000 nM

CC(C)CC(N(C)C)C1(c2ccc(Cl)cc2)CCC1 (centres undefined)
Activity [2]: Active

C[C@H]1c2c([nH]c3ccc(C(F)(F)F)cc23)C[C@H]2CCN(CCC3(C(=O)O)CCCCC3)C[C@@H]21
IC50 [3]: 0.6 nM | IC50 [4]: > 5000 nM | Ki [5]: 0.6 nM | IC50 [6]: 1.2 nM | IC50 [7]: 0.6 nM | IC50 [8]: 0.8 nM | IC50 [9]: 0.8 nM | IC50 [10]: > 10000 nM | Ki [11]: > 2000 nM | Ki [12]: > 2000 nM | Ki [13]: 1120 nM | IC50 [14]: 1140 nM | Ki [15]: > 2000 nM | Ki [16]: 3160 nM | Ki [17]: > 2000 nM | Ki [18]: > 2000 nM | Ki [19]: > 2000 nM | Ki [20]: > 2000 nM | Ki [21]: > 2000 nM | Ki [22]: > 2000 nM | Ki [23]: > 2000 nM | clearance [24]: 10.7 mL/min/kg | Vd [25]: 3.6 L/kg | clearance [26]: 9.17 mL/min/kg | Vd [27]: 3.8 L/kg | clearance [28]: 8.83 mL/min/kg | Vd [29]: 2.2 L/kg | clearance [30]: 3.67 mL/min/kg | Vd [31]: 2.3 L/kg | MRT [32]: 5.8 h | MRT [33]: 7.9 h | MRT [34]: 4.2 h | MRT [35]: 11 h | bioavailability [36]: 79% | bioavailability [37]: 70% | bioavailability [38]: 40% | bioavailability [39]: 29% | blood plasma ratio [40]: 0.79 | Kp [41]: 0.4 | Kp [42]: 0.21 | Activity [43]: Non-toxic | concentration at 0.75 h [44]: 6.5 µM | Activity [45]: Non-toxic | Activity [46]: Non-toxic | Cmax [47]: 33 µM | Activity [48]: Non-toxic

C[C@H]1c2c([nH]c3ccc(C(F)(F)F)cc23)C[C@H]2CCN(CCC3(C(=O)O)CCCCC3)C[C@@H]21.Cl
Activity [49]: 33%
